Results: ChEMBL document CHEMBL4184296, “Novel inhibitors of Staphylococcus aureus RnpA that synergize with mupirocin” (Bioorg Med Chem Lett, 2018)
≈ marks a conversion by molar mass, not a printed value.

What was measured:
[1] = target: T1, Ribonuclease P protein component (Staphylococcus aureus, UniProt P0A0H5); assay: Inhibition of Staphylococcus aureus RnpA-mediated mRNA degradation after 15 to 30 mins by ethidium bromide staining based agarose gel electrophoresis
T1 sequence (P0A0H5 whole entry): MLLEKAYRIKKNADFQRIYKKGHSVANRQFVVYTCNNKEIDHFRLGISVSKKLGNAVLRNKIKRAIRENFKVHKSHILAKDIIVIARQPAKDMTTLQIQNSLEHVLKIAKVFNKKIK
Procedure, shortened: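 Recombinant S. aureus RnpA (≥97% purity) tested for inhibition of in vitro mRNA degradation.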

Staphylococcus aureus [2] = assay: Antibacterial activity against Staphylococcus aureus UAMS-1 after 18 hrs by Mueller-Hinton broth analysis; format: functional; conditions: UAMS-1, 18 h
Procedure, shortened: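 S. aureus UAMS-1, a methicillin-sensitive osteomyelitis clinical isolate, tested by CLSI broth method in 96-well format. MIC taken as the lowest compound concentration with no visible growth.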

HepG2 = assay: Cytotoxicity against human HepG2 cells assessed as reduction in cell viability after 24 hrs by MTT assay; format: cell-based; conditions: hepg2, 24 h
Procedure, shortened: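 Human HepG2 hepatocytes; overt cytotoxicity measured by MTT method. Value reported as the lowest concentration causing cytotoxicity.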

[3] = Inhibition of Staphylococcus aureus RnpA/RnpB-mediated tRNA cleavage after 15 mins by ethidium bromide staining based polyacrylamide gel electrophoresis
Procedure, shortened: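 RNase P reconstituted from equimolar S. aureus RnpA and rnpB; inhibition of in vitro tRNA maturation (cleavage) measured.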

Staphylococcus aureus [4] = assay: Potentiation of mupirocin-induced antibacterial activity against Staphylococcus aureus UAMS-1 assessed as mupirocin MIC at 8 ug/ml by checkerboard assay (reference value: 0.125 microg/ml); format: functional
Procedure, shortened: (§1)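 Checkerboard assay: wells seeded with 1 × 10^5 CFU ml-1 S. aureus UAMS-1. Test compound in 2-fold steps (0, 0.5, 1, 2, 4, 8, 16, 32 µg/mL) crossed with mupirocin (0, 0.03125, 0.0625, 0.125 µg/mL). Plates incubated 18 h at 37 °C, then growth read. FICI = (MIC compound combined / MIC alone) + (MIC mupirocin combined / MIC mupirocin alone).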

Staphylococcus aureus [5] = assay: Potentiation of mupirocin-induced antibacterial activity against Staphylococcus aureus UAMS-1 assessed as fractional inhibitory concentration index at 4 ug/ml by checkerboard assay; format: functional; procedure, shortened: as §1
Staphylococcus aureus [6] = assay: Potentiation of mupirocin-induced antibacterial activity against Staphylococcus aureus UAMS-1 assessed as fractional inhibitory concentration index at 0.5 ug/ml by checkerboard assay; format: functional; procedure, shortened: as §1
Staphylococcus aureus [7] = assay: Potentiation of mupirocin-induced antibacterial activity against Staphylococcus aureus UAMS-1 assessed as fractional inhibitory concentration index at 8 ug/ml by checkerboard assay; format: functional; procedure, shortened: as §1
Staphylococcus aureus [8] = assay: Potentiation of mupirocin-induced antibacterial activity against Staphylococcus aureus UAMS-1 assessed as fractional inhibitory concentration index at 16 ug/ml by checkerboard assay; format: functional; procedure, shortened: as §1
Staphylococcus aureus [9] = assay: Potentiation of mupirocin-induced antibacterial activity against Staphylococcus aureus UAMS-1 assessed as mupirocin MIC at 4 ug/ml by checkerboard assay (reference value: 0.125 microg/ml); format: functional; procedure, shortened: as §1
Staphylococcus aureus [10] = assay: Potentiation of mupirocin-induced antibacterial activity against Staphylococcus aureus UAMS-1 assessed as mupirocin MIC at 2 ug/ml by checkerboard assay (reference value: 0.125 microg/ml); format: functional; procedure, shortened: as §1
Staphylococcus aureus [11] = assay: Potentiation of mupirocin-induced antibacterial activity against Staphylococcus aureus UAMS-1 assessed as fractional inhibitory concentration index at 1 ug/ml by checkerboard assay; format: functional; procedure, shortened: as §1
Staphylococcus aureus [12] = assay: Potentiation of mupirocin-induced antibacterial activity against Staphylococcus aureus UAMS-1 assessed as mupirocin MIC at 1 ug/ml by checkerboard assay (reference value: 0.125 microg/ml); format: functional; procedure, shortened: as §1

Structure (SMILES) | IC50 [1] [µM] | MIC (Staphylococcus aureus [2]) [µg/mL] | MTC (HepG2) [µg/mL] | IC50 [3] [µM] | further results
CC(C)c1ccc(OCC(=O)NNC(=S)NC(=O)c2ccc(-c3ccccc3)o2)cc1 | 40 | 64 (≈ 146 µM) | 64 | 50 | 
CC(C)c1ccc(OCC(=O)NNC(=S)NC(=O)c2cc3ccccc3o2)cc1 |  | 32 (≈ 77.8 µM) | > 128 | 1 | MIC (Staphylococcus aureus [4]): 0.0312 µg/mL; fractional inhibitory concentration index (FICI) (Staphylococcus aureus [5]): 0.25; fractional inhibitory concentration index (FICI) (Staphylococcus aureus [6]): 0.508
Cc1cc(/C=C(/C#N)C(=O)Nc2cccc(Br)c2)c(C)n1-c1ccc(C(=O)O)cc1 | 100 | 32 (≈ 68.9 µM) | 25 | 175 | 
CC(C)c1ccc(OCC(=O)NNC(=S)NC(=O)Cc2ccco2)cc1 | 25 |  | 32 |  | 
CC(C)c1ccc(OCC(=O)NNC(=S)NC(=O)c2cc3cc(F)ccc3[nH]2)cc1 | < 50 |  | 256 | < 50 | 
CC(C)c1ccc(OCC(=O)NNC(=S)NC(=O)c2ccccc2)cc1 | > 500 | 64 (≈ 172 µM) | 512 | 350 | 
CC(C)c1ccc(OCC(=O)NNC(=S)NC(=O)c2cc3ccccc3s2)cc1 |  |  | 512 | 100 | 
CC(C)c1ccc(OCC(=O)NNC(=S)NC(=O)c2cccs2)cc1 | 250 | 64 (≈ 170 µM) | > 256 | 25 | 
CC(C)c1ccc(OCC(=O)NNC(=S)NC(=O)c2cc3ccccc3n2C)cc1 |  |  | > 256 | 50 | 
CC(C)c1ccc(OCC(=O)NNC(=S)NC(=O)c2ccccn2)cc1 |  |  | > 128 | 1 | MIC (Staphylococcus aureus [4]): 0.0625 µg/mL; fractional inhibitory concentration index (FICI) (Staphylococcus aureus [7]): 0.5; fractional inhibitory concentration index (FICI) (Staphylococcus aureus [8]): 0.625; fractional inhibitory concentration index (FICI) (Staphylococcus aureus [6]): 0.516
Cc1ccc(C(=O)NC(=S)NNC(=O)COc2ccc(C(C)C)cc2)o1 |  |  | > 128 | 105 | MIC (Staphylococcus aureus [9]): 0.0312 µg/mL; fractional inhibitory concentration index (FICI) (Staphylococcus aureus [5]): 0.5; fractional inhibitory concentration index (FICI) (Staphylococcus aureus [6]): 0.53
CC(C)c1ccc(OCC(=O)NNC(=S)NC(=O)c2ccc(Br)o2)cc1 |  |  | > 128 | 40 | fractional inhibitory concentration index (FICI) (Staphylococcus aureus [7]): 0.375; MIC (Staphylococcus aureus [10]): 0.0625 µg/mL; fractional inhibitory concentration index (FICI) (Staphylococcus aureus [6]): 0.516
Cc1ccoc1C(=O)NC(=S)NNC(=O)COc1ccc(C(C)C)cc1 |  |  | > 128 | 150 | 
CC(C)c1ccc(OCC(=O)NNC(=S)NC(=O)c2cc3cc(Cl)ccc3[nH]2)cc1 |  |  | 256 | 100 | 
CC(C)c1ccc(OCC(=O)NNC(=S)NC(=O)c2ccno2)cc1 |  |  | > 128 | > 500 | 
CC(C)c1ccc(OCC(=O)NNC(=S)NC(=O)c2nc3ccccc3[nH]2)cc1 |  |  | 512 | 90 | 

Structure (SMILES) | IC50 [1] [µM] | MIC (Staphylococcus aureus [2]) [µg/mL] | MTC (HepG2) [µg/mL] | IC50 [3] [µM] | further results
CC(C)c1ccc(OCC(=O)NNC(=S)NC(=O)c2cc3ccccc3[nH]2)cc1 |  |  | > 256 | 0.5 | fractional inhibitory concentration index (FICI) (Staphylococcus aureus [11]): 0.56; MIC (Staphylococcus aureus [12]): 0.0625 µg/mL
CC(C)c1ccc(OCC(=O)NNC(=S)NC(=O)c2ccncc2)cc1 |  |  | > 512 | 150 | 
CC(C)c1ccc(OCC(=O)NNC(=S)NC(=O)c2cnco2)cc1 |  |  | 64 | 50 | 
CC(C)c1ccc(OCC(=O)NNC(=S)NC(=O)c2ccco2)cc1 |  | 16 (≈ 44.3 µM) | > 128 | 140 | MIC (Staphylococcus aureus [9]): 0.0625 µg/mL; fractional inhibitory concentration index (FICI) (Staphylococcus aureus [5]): 0.49
COc1ccc2[nH]c(C(=O)NC(=S)NNC(=O)COc3ccc(C(C)C)cc3)cc2c1 |  |  | 32 |  | 
CC(C)c1ccc(OCC(=O)NNC(=S)NC(=O)c2cc3ccc(Cl)cc3[nH]2)cc1 |  |  | 32 | < 50 | 
CC(C)c1ccc(OCC(=O)NNC(=S)NC(=O)c2coc3ccccc23)cc1 | > 250 | 128 (≈ 311 µM) | 128 | 25 | 
CC(C)c1ccc(OCC(=O)NNC(=S)NC(=O)c2ccoc2)cc1 | 250 |  | 16 | 150 | 
CC(C)c1ccc(OCC(=O)NNC(=S)NC(=O)/C=C/c2ccco2)cc1 |  |  | > 256 | 32 | 
CC(C)c1ccc(OCC(=O)NNC(=S)NC(=O)c2cccnc2)cc1 |  |  | > 256 | 160 | 
CC(C)c1ccc(OCC(=O)NNC(=S)NC(=O)/C=C/c2cc3ccccc3o2)cc1 |  | > 256 | 256 | 26 | 
CC(C)c1ccc(OCC(=O)NNC(=S)NC(=O)c2c[nH]c3ccccc23)cc1 |  |  | > 128 | 90 | MIC (Staphylococcus aureus [4]): 0.0625 µg/mL; fractional inhibitory concentration index (FICI) (Staphylococcus aureus [7]): 0.5
COc1ccc2cc(C(=O)NC(=S)NNC(=O)COc3ccc(C(C)C)cc3)[nH]c2c1 | 50 | > 256 | > 512 |  | 
CC(C)c1ccc(OCC(=O)NNC(=S)NC(=O)c2ccc[nH]2)cc1 | > 250 | 16 (≈ 44.4 µM) | 16 | 25 | 
CC(C)c1ccc(OCC(=O)NNC(=S)NC(=O)c2ccsc2)cc1 |  |  | > 256 | 395 | 
